14 compounds from ChEMBL document CHEMBL5046304, “Novel Pyridazin-3(2H)-one-Based Guanidine Derivatives as Potential DNA Minor Groove Binders with Anticancer Activity” (ACS Med Chem Lett, 2022) can be followed below.

In one assay the test system is Salmon testes DNA. Kind of assay: Binding affinity to salmon sperm DNA assessed as thermal stability by measuring change in melting temperature at 15 uM at pH 7 by spectrophotometric analysis. It counts as nucleic-acid assay. To be noted: Salmo salar.
A further assay relates to NCI-H460. The experiment in a line: Cytotoxicity against human NCI-H460 cells assessed as reduction in cell viability at 100 uM after […] by MTT assay. It counts as functional. A digest of the protocol: (§1)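 Percentage inhibition of cell viability; values are means of three experiments.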
Assay [1] deals with A2780. Kind of assay: Cytotoxicity against human A2780 cells assessed as reduction in cell viability at 100 uM after 96 hrs by MTT assay. The format is functional. The procedure, abridged: as §1
(In general: Formazan colour is commonly taken as a measure of viable cells.)

For the next assay, the system named is MCF7. The experiment in a line: Cytotoxicity against human MCF7 cells assessed as reduction in cell viability at 100 uM after 96 hrs by MTT assay. It counts as functional. A digest of the protocol: as §1
Assay [2] relates to A2780. Kind of assay: Cytotoxicity against human A2780 cells assessed as reduction in cell viability measured after 96 hrs by MTT assay. It counts as functional, cell-based. To be noted: A2780, 96 h.

One may read the ΔTm as the change in melting temperature against a reference sample. `N=C(N)NCc1ccc(Cn2nccc(CNC(=N)N)c2=O)cc1`: the ΔTm with Salmon testes DNA worked out at 1.1 °C.

By inhibition is commonly meant the relative decrease from the control value, in per cent. For `Cc1cc(=O)n(Cc2ccc(CF)cc2)nc1CNC(=N)N`, the figures for the inhibition at 100 µM with NCI-H460, with A2780 [1] and in the assay with MCF7 were 5%, 34% and 13%, respectively.

Consider `N=C(N)NCc1ccc(Cn2ncc(CNC(=N)N)cc2=O)cc1`, for which, in the assay on Salmon testes DNA, the ΔTm was determined as 1.2 °C. Moreover, the inhibition at 100 µM in the assay with NCI-H460 worked out at 35%; in the assay with A2780 [1], 33%; with MCF7, 23%.

Turning to `N=C(N)NCc1cnn(Cc2ccccc2)c(=O)c1`, the inhibition at 100 µM in the assay with NCI-H460 amounted to 1%; with A2780 [1] it was 40%; in the assay with MCF7, 13%.

Turning to `Cc1cc(=O)n(C)nc1CNC(=N)N`, the inhibition at 100 µM is 2% in the assay on NCI-H460, 20% in the assay on A2780 [1] and 12% in the assay on MCF7.

For the compound `Cc1cc(=O)n(Cc2ccccc2)nc1CNC(=N)N`, the inhibition at 100 µM is 2% in the assay with NCI-H460, 23% in the assay with A2780 [1] and 18% with MCF7.

By IC50 is commonly meant the point on the concentration scale where inhibition reaches its midpoint. In the case of `Cc1cc(=O)n(Cc2ccc(CNC(=N)N)cc2)nc1CNC(=N)N`, in the assay on A2780 [2], the IC50 stood at 21 µM. Further, the ΔTm in the assay with Salmon testes DNA came out at 1.2 °C. Moreover, the inhibition at 100 µM in the assay with NCI-H460 was determined as 34%; with A2780 [1] it was 59%; in the assay with MCF7, 22%.

As to `Cn1nccc(CNC(=N)N)c1=O`, the inhibition at 100 µM in the assay with NCI-H460 was determined as 1%; in the assay with A2780 [1], 18%; with MCF7 it was 1%.

As to `N=C(N)NCc1ccc(Cn2nc(CNC(=N)N)ccc2=O)cc1`, the ΔTm with Salmon testes DNA stood at 1.4 °C.

`Cc1cc(=O)n(Cc2ccc(CCl)cc2)nc1CNC(=N)N`: the IC50 with A2780 [2] is greater than 100 µM. The figures for the inhibition at 100 µM in the assay with NCI-H460, in the assay on A2780 [1] and in the assay on MCF7 were 7%, 54% and 25%, respectively.

Regarding `Cn1ncc(CNC(=N)N)cc1=O`, the results for the inhibition at 100 µM with NCI-H460, in the assay on A2780 [1] and with MCF7 were 13%, 24% and 2%, respectively.

`Cn1nc(CNC(=N)N)ccc1=O`: the inhibition at 100 µM in the assay on NCI-H460 came to 4%; in the assay on A2780 [1] it was 11%; in the assay with MCF7, 20%.

Turning to `COCc1ccc(Cn2nccc(CNC(=N)N)c2=O)cc1`, the inhibition at 100 µM in the assay with NCI-H460 was determined as 1%; with A2780 [1] it was 38%.

In the case of `N=C(N)NCc1ccnn(Cc2ccccc2)c1=O`, the inhibition at 100 µM with NCI-H460 is 15%; in the assay with A2780 [1] it was 41%; with MCF7 it was 46%.
